Reference: paper PMC13170702 (Nuclear medicine and biology, 2025)

Assay: organ radiation dose estimates, OLINDA 1.1, ICRP-60
Format: in vivo, human
Summary of the method: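 Whole-body PET-MR ran as nine scans to 214 min. Organ VOIs were drawn in AMIDE, giving decay-corrected %IA per VOI; remainder = whole body minus measured organs. TIACs came from the exponential model (EXM) in OLINDA 1.1. Per-participant organ doses used 70 kg adult male or 55 kg female models in OLINDA 1.1. Effective dose (mSv) = organ absorbed doses × ICRP-60 tissue weighting factors.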

Estimated dose, Upper, lower intestine wall (Female n=4, mean±SD): 0.0160±0.0012 mGy/MBq
Estimated dose, Urinary bladder wall (Female n=4, mean±SD): 0.0588±0.0438 mGy/MBq
Estimated dose, Uterus (Female n=4, mean±SD): 0.0569±0.0512 mGy/MBq
Effective dose (whole body) (M1 (326 MBq)): 6.74 mSv
Estimated absorbed dose, Adrenals (M1 (326 MBq)): 6.51 mGy
Estimated absorbed dose, Brain (M1 (326 MBq)): 5.63 mGy
Estimated absorbed dose, Breasts (M1 (326 MBq)): 2.73 mGy
Estimated absorbed dose, Gallbladder wall (M1 (326 MBq)): 9.08 mGy
Estimated absorbed dose, Heart wall (M1 (326 MBq)): 8.79 mGy
Estimated absorbed dose, Kidneys (M1 (326 MBq)): 72.0 mGy
Estimated absorbed dose, Liver (M1 (326 MBq)): 16.0 mGy
Estimated absorbed dose, Lower large intestine wall (M1 (326 MBq)): 3.45 mGy
Estimated absorbed dose, Lungs (M1 (326 MBq)): 19.7 mGy
Estimated absorbed dose, Muscle (M1 (326 MBq)): 3.00 mGy
Estimated absorbed dose, Osteogenic cells (M1 (326 MBq)): 4.07 mGy
Estimated absorbed dose, Pancreas (M1 (326 MBq)): 6.41 mGy
Estimated absorbed dose, Red marrow (M1 (326 MBq)): 3.42 mGy
Estimated absorbed dose, Remainder (M1 (326 MBq)): 4.10 mGy
Estimated absorbed dose, Skin (M1 (326 MBq)): 2.10 mGy
Estimated absorbed dose, Small intestine (M1 (326 MBq)): 13.8 mGy
Estimated absorbed dose, Spleen (M1 (326 MBq)): 21.3 mGy
Estimated absorbed dose, Stomach wall (M1 (326 MBq)): 4.33 mGy
Estimated absorbed dose, Testes (M1 (326 MBq)): 2.12 mGy
Estimated absorbed dose, Thymus (M1 (326 MBq)): 16.7 mGy
Estimated absorbed dose, Thyroid (M1 (326 MBq)): 3.39 mGy
Estimated absorbed dose, Upper, lower intestine wall (M1 (326 MBq)): 5.37 mGy
Estimated absorbed dose, Urinary bladder wall (M1 (326 MBq)): 3.65 mGy
Effective dose (whole body) (M2 (289 MBq)): 5.48 mSv
Estimated absorbed dose, Adrenals (M2 (289 MBq)): 4.94 mGy
Estimated absorbed dose, Brain (M2 (289 MBq)): 3.03 mGy
Estimated absorbed dose, Breasts (M2 (289 MBq)): 2.26 mGy
Estimated absorbed dose, Gallbladder wall (M2 (289 MBq)): 6.41 mGy
Estimated absorbed dose, Heart wall (M2 (289 MBq)): 6.46 mGy
Estimated absorbed dose, Kidneys (M2 (289 MBq)): 37.8 mGy
Estimated absorbed dose, Liver (M2 (289 MBq)): 16.6 mGy
Estimated absorbed dose, Lower large intestine wall (M2 (289 MBq)): 2.97 mGy
Estimated absorbed dose, Lungs (M2 (289 MBq)): 11.0 mGy
Estimated absorbed dose, Muscle (M2 (289 MBq)): 2.55 mGy
Estimated absorbed dose, Osteogenic cells (M2 (289 MBq)): 3.58 mGy
Estimated absorbed dose, Pancreas (M2 (289 MBq)): 4.30 mGy
Estimated absorbed dose, Red marrow (M2 (289 MBq)): 2.76 mGy
Estimated absorbed dose, Remainder (M2 (289 MBq)): 3.32 mGy
Estimated absorbed dose, Skin (M2 (289 MBq)): 1.85 mGy
Estimated absorbed dose, Small intestine (M2 (289 MBq)): 9.32 mGy
Estimated absorbed dose, Spleen (M2 (289 MBq)): 7.24 mGy
Estimated absorbed dose, Stomach wall (M2 (289 MBq)): 3.41 mGy
Estimated absorbed dose, Testes (M2 (289 MBq)): 2.02 mGy
Estimated absorbed dose, Thymus (M2 (289 MBq)): 4.68 mGy
Estimated absorbed dose, Thyroid (M2 (289 MBq)): 2.23 mGy
Estimated absorbed dose, Upper, lower intestine wall (M2 (289 MBq)): 4.24 mGy
Estimated absorbed dose, Urinary bladder wall (M2 (289 MBq)): 4.70 mGy
Effective dose (whole body) (M3 (70.3 MBq)): 1.52 mSv
Estimated absorbed dose, Adrenals (M3 (70.3 MBq)): 1.21 mGy
Estimated absorbed dose, Brain (M3 (70.3 MBq)): 0.820 mGy
Estimated absorbed dose, Breasts (M3 (70.3 MBq)): 0.560 mGy
Estimated absorbed dose, Gallbladder wall (M3 (70.3 MBq)): 1.35 mGy
Estimated absorbed dose, Heart wall (M3 (70.3 MBq)): 1.79 mGy
Estimated absorbed dose, Kidneys (M3 (70.3 MBq)): 12.7 mGy
Estimated absorbed dose, Liver (M3 (70.3 MBq)): 2.61 mGy
Estimated absorbed dose, Lower large intestine wall (M3 (70.3 MBq)): 0.670 mGy
Estimated absorbed dose, Lungs (M3 (70.3 MBq)): 3.91 mGy
Estimated absorbed dose, Muscle (M3 (70.3 MBq)): 0.605 mGy
Estimated absorbed dose, Osteogenic cells (M3 (70.3 MBq)): 0.837 mGy
Estimated absorbed dose, Pancreas (M3 (70.3 MBq)): 1.33 mGy
Estimated absorbed dose, Red marrow (M3 (70.3 MBq)): 0.662 mGy
Estimated absorbed dose, Remainder (M3 (70.3 MBq)): 0.780 mGy
Estimated absorbed dose, Skin (M3 (70.3 MBq)): 0.434 mGy
Estimated absorbed dose, Small intestine (M3 (70.3 MBq)): 1.61 mGy
Estimated absorbed dose, Spleen (M3 (70.3 MBq)): 2.28 mGy
Estimated absorbed dose, Stomach wall (M3 (70.3 MBq)): 0.815 mGy
Estimated absorbed dose, Testes (M3 (70.3 MBq)): 0.479 mGy
Estimated absorbed dose, Thymus (M3 (70.3 MBq)): 1.64 mGy
Estimated absorbed dose, Thyroid (M3 (70.3 MBq)): 0.643 mGy
Estimated absorbed dose, Upper, lower intestine wall (M3 (70.3 MBq)): 0.879 mGy
Estimated absorbed dose, Urinary bladder wall (M3 (70.3 MBq)): 1.96 mGy
Effective dose (whole body) (M4 (153 MBq)): 2.89 mSv
Estimated absorbed dose, Adrenals (M4 (153 MBq)): 3.04 mGy
Estimated absorbed dose, Brain (M4 (153 MBq)): 2.44 mGy
Estimated absorbed dose, Breasts (M4 (153 MBq)): 1.31 mGy
Estimated absorbed dose, Gallbladder wall (M4 (153 MBq)): 3.80 mGy
Estimated absorbed dose, Heart wall (M4 (153 MBq)): 1.79 mGy
Estimated absorbed dose, Liver (M4 (153 MBq)): 2.12 mGy
Estimated absorbed dose, Lower large intestine wall (M4 (153 MBq)): 2.51 mGy
Estimated absorbed dose, Lungs (M4 (153 MBq)): 4.01 mGy
Estimated absorbed dose, Muscle (M4 (153 MBq)): 35.0 mGy
Estimated absorbed dose, Osteogenic cells (M4 (153 MBq)): 5.85 mGy
Estimated absorbed dose, Pancreas (M4 (153 MBq)): 1.52 mGy
Estimated absorbed dose, Red marrow (M4 (153 MBq)): 2.02 mGy
Estimated absorbed dose, Remainder (M4 (153 MBq)): 1.96 mGy
Estimated absorbed dose, Skin (M4 (153 MBq)): 4.45 mGy
Estimated absorbed dose, Small intestine (M4 (153 MBq)): 1.69 mGy
Estimated absorbed dose, Spleen (M4 (153 MBq)): 2.12 mGy
Estimated absorbed dose, Stomach wall (M4 (153 MBq)): 1.10 mGy
Estimated absorbed dose, Testes (M4 (153 MBq)): 7.89 mGy
Estimated absorbed dose, Thymus (M4 (153 MBq)): 1.19 mGy
Estimated absorbed dose, Thyroid (M4 (153 MBq)): 7.36 mGy
Estimated absorbed dose, Upper, lower intestine wall (M4 (153 MBq)): 2.17 mGy
Estimated absorbed dose, Urinary bladder wall (M4 (153 MBq)): 2.81 mGy
Effective dose (whole body) (Male n=4, mean±SD): 0.0196±0.0019 mSv/MBq
Estimated dose, Adrenals (Male n=4, mean±SD): 0.0181±0.00135 mGy/MBq
Estimated dose, Brain (Male n=4, mean±SD): 0.0135±0.00305 mGy/MBq
Estimated dose, Breasts (Male n=4, mean±SD): 0.00801±0.000253 mGy/MBq
Estimated dose, Gallbladder wall (Male n=4, mean±SD): 0.0230±0.00361 mGy/MBq
Estimated dose, Heart wall (Male n=4, mean±SD): 0.0214±0.00739 mGy/MBq
Estimated dose, Kidneys (Male n=4, mean±SD): 0.142±0.0804 mGy/MBq
Estimated dose, Liver (Male n=4, mean±SD): 0.0392±0.0195 mGy/MBq
Estimated dose, Lower, large intestine wall (Male n=4, mean±SD): 0.0114±0.00246 mGy/MBq
Estimated dose, Lungs (Male n=4, mean±SD): 0.0446±0.0167 mGy/MBq
Estimated dose, Muscle (Male n=4, mean±SD): 0.0589±0.100 mGy/MBq
Estimated dose, Osteogenic cells (Male n=4, mean±SD): 0.0180±0.0114 mGy/MBq
Estimated dose, Pancreas (Male n=4, mean±SD): 0.0156±0.00485 mGy/MBq
Estimated dose, Red marrow (Male n=4, mean±SD): 0.0104±0.00124 mGy/MBq
Estimated dose, Remainder (Male n=4, mean±SD): 0.0117±0.000634 mGy/MBq
Estimated dose, Skin (Male n=4, mean±SD): 0.0114±0.0101 mGy/MBq
Estimated dose, Small intestine (Male n=4, mean±SD): 0.0269±0.0137 mGy/MBq
Estimated dose, Spleen (Male n=4, mean±SD): 0.0340±0.0226 mGy/MBq
Estimated dose, Stomach wall (Male n=4, mean±SD): 0.0108±0.00294 mGy/MBq
Estimated dose, Testes (Male n=4, mean±SD): 0.0169±0.0202 mGy/MBq
Estimated dose, Thymus (Male n=4, mean±SD): 0.0245±0.0190 mGy/MBq
Estimated dose, Thyroid (Male n=4, mean±SD): 0.0178±0.0175 mGy/MBq
Estimated dose, Upper, lower intestine wall (Male n=4, mean±SD): 0.0142±0.00181 mGy/MBq
Estimated dose, Urinary bladder wall (Male n=4, mean±SD): 0.0180±0.00704 mGy/MBq
Structure (SMILES): COC(=O)[C@@H](N)CC(=O)Nc1ccc2c(c1)Cc1cc([18F])ccc1-2 [[^18F]RP-115, methyl N^4-(7-[^18F]fluoro-9H-fluoren-2-yl)asparaginate]
